Legend:
RAW 264.7 cells [1] = assay: Cell cycle analysis, propidium iodide FACS; assay type: cell-based, murine; details: 2 / TM7n and 5 / TM11 at 10 µM and 20 µM, respectively, 48 h
Method in brief: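 RAW 264.7 cells seeded at 250.000 cells/mL and exposed to test compound for 48 h, then fixed in 70% ethanol and stained with propidium iodide for flow cytometry. Controls were serum-free starvation for 24 h (G0/G1 block) and nocodazole for 2 h (G2/M block). Mean ± s.d. of three independent experiments.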

[2] = test system: RAW264.7 murine macrophages; assay: OZblue cell viability assay; assay type: cell-based; details: Mus musculus, RAW264.7, 48 h, read-out: IC50 cell viability
Method in brief: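 RAW264.7 murine macrophages exposed for 48 h to test compound at 1 to 50 µM. Viability was read with the OZblue reagent and IC50 taken from the concentration–response. Mean ± s.d. of three independent experiments.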

[3] = biological target: rM1M2_HuR (first two RRM domains of human HuR) / 5'-DY681-labeled AU-rich RNA probe (Homo sapiens, UniProt Q15717); assay: RNA Electrophoretic Mobility Shift Assay; assay type: binding
Sequence of rM1M2_HuR (first two RRM domains of human HuR) / 5'-DY681-labeled AU-rich RNA probe (Q15717 20-186 limits assumed): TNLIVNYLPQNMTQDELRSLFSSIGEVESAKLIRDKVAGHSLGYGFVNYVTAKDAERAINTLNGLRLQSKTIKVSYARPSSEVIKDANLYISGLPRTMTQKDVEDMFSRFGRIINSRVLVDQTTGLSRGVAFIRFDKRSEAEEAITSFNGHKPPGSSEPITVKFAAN
Method in brief: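 Human HuR RRM1-2 (rM1M2) was expressed in E. coli BL21. Protein (3.7 nM) was incubated 20 min with 1 nM 5′-DY681-labelled 26-nt AU-rich RNA and DMSO or test compound (15 µM screen; 0.01–25 µM dose–response). Samples ran on 4% native polyacrylamide at 80 V, 1.5 h, and were scanned for DY681. IC50 came from titration curves of band quantification.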

RAW 264.7 cells [4] = assay: Apoptosis: caspase 3 cleavage; assay type: cell-based, murine; details: RAW 264.7, 48 h, 15 µM (western blot, Annexin V)
Method in brief: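 RAW 264.7 cells seeded at 50,000 cells/mL and co-treated 48 h with test compound plus CellEvent caspase-3/7 reagent, imaged every 4 h by IncuCyte. For the western blot and Annexin V: 48 h with 15 µM test compound or DMSO. Controls were staurosporin 1 µM ± QVD 10 µM for 4 h. Blots probed for caspase 3, PARP and β-actin. Annexin V-FITC/PI staining was read by flow cytometry as fold change vs DMSO.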

[5] = Kinetic solubility by LC-MS in PBS with DMSO; assay type: physicochemical; details: 20% DMSO
[6] = test system: LPS-stimulated RAW264.7 cells; assay: qRT-PCR of LPS-induced genes; assay type: cell-based, murine; details: co-treatment LPS 1 µg/mL and TM 10 µM, 6 h
[7] = test system: LPS-stimulated RAW264.7 cells; assay: Cxcl10 secretion by ELISA; assay type: cell-based, murine; details: co-treatment LPS 1 µg/mL and TM 10 µM, 6 h
Method in brief: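 RAW264.7 seeded at 200.000 cells/mL and given LPS 1 µg/mL. Test compound (10 µM) or DMSO was either co-added for 6 h, or added after 2 h of LPS for a further 4 h. Supernatant was diluted 1:2 for mouse CXCL10 sandwich ELISA (TMB, 605 nm). pg/mL was normalised to crystal violet cell counts and expressed as % of LPS + DMSO; mean ± s.d., three independent experiments.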

[8] = biological target: His-tagged rM1M2 HuR protein / 5'-Bi-TNF ARE probe (Homo sapiens, UniProt Q15717); assay: Homogeneous Time-Resolved Fluorescence; assay type: binding
Sequence of His-tagged rM1M2 HuR protein / 5'-Bi-TNF ARE probe (Q15717 20-186 limits assumed): as above
Method in brief: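 His-tagged HuR M1M2 (20 nM) incubated with a biotinylated 26-nt TNF ARE RNA probe (50 nM), donor/acceptor beads and test compound (0.01–100 µM); DMSO control; protein hook point determined beforehand. HTRF signal was normalised to DMSO and fitted by nonlinear regression with a one-site model to give IC50. Mean ± s.d. of three independent experiments.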

RAW 264.7 cells [9] = assay: Real-time cell proliferation by Incucyte; assay type: cell-based, murine; details: RAW 264.7, 72 h
Method in brief: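 Growth curves were recorded by live-cell IncuCyte imaging of RAW 264.7 cells treated with test compounds over 72 h, and analysed in IncuCyte. Mean ± s.d. of three independent experiments.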

O=C1C=Cc2c(c(-c3ccco3)cn2S(=O)(=O)c2ccccc2)C1=O [5 / TM11, 3-(furan-2-yl)-1-(phenylsulfonyl)-1 H-indole-4,5-dione]
cell cycle distribution (RAW 264.7 cells [1]): accumulation of the cells in the S and G2/M phases | IC50 [2]: 15000 nM | IC50 [3]: 770 nM | inhibitory effect on HuR-RNA complex formation (REMSA screen) ([3]; TMs at 15 µM, 3.7 nM rM1M2_HuR, 1 nM RNA probe): greatest inhibitory effect | activation of apoptosis (caspase 3, PARP cleavage, Annexin V) (RAW 264.7 cells [4]): did not observe the activation of the apoptotic machinery | solubility relative to 2 / TM7n or 1 / TM6a [5]: ten times more soluble | expression of LPS-induced readout genes (Cxcl10, Fas, Nos2, Il1β) [6]: ability to counteract the effect of LPS stimulation | Cxcl10 level in supernatant [7]: downregulation of its level | IC50 [8]: 680 nM | proliferation rate (real-time growth) (RAW 264.7 cells [9]): dose-dependent decrease in proliferation rate

Cc1occ2c1C(=O)c1c(O)ccc(O)c1C2 [MS-444, reference compound]
activation of apoptosis (caspase 3, PARP cleavage, Annexin V) (RAW 264.7 cells [4]): absence of apoptotic effect

From publication PMC11489580 (Scientific Reports, 2024)
